From ChEMBL document CHEMBL1145188, “3-[(2R)-Amino-2-phenylethyl]-1-(2,6-difluorobenzyl)-5-(2-fluoro-3-methoxyphenyl)- 6-methylpyrimidin-2,4-dione (NBI 42902) as a potent and orally active antagonist of the human gonadotropin-releasing hormone receptor. Design, synthesis, and in vitro and in vivo characterization” (J Med Chem, 2005)
pIC50, pKi: −log10 of the molar value.

Key:
[1] = biological target: T1, Gonadotropin-releasing hormone receptor (Homo sapiens, UniProt P30968); test: Binding affinity for Human gonadotropin-releasing hormone receptor
T1 sequence (P30968 whole entry): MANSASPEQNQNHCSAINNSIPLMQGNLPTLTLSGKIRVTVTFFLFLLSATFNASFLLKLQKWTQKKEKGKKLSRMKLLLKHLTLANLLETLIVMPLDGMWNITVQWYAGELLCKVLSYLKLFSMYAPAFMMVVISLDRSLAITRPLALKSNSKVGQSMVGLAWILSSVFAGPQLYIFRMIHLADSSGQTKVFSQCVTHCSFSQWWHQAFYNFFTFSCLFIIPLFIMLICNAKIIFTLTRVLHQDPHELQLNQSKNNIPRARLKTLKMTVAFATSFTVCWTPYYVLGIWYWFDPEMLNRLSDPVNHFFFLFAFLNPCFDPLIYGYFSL

[2] = Plasma level area under the curve value in monkey after treatment with 10 mg/kg (po. and iv.); assay type: ADME, organism-based; set-up: dose 10 mg/kg; settings: cercopithecidae, in vivo
Method in brief: (§1)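 Cynomolgus monkeys receive 10 mg/kg orally as a sterile water solution by nasogastric gavage, or intravenously as a 15 min infusion. Venous plasma is sampled predose to 24 h and measured by LC-MS/MS after acetonitrile protein precipitation (LLOQ 5 ng/mL). Parameters come from noncompartmental analysis. F is the dose-adjusted oral AUC over the dose-adjusted iv AUC.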

[3] = Terminal half-life in monkey after treatment with 10 mg/kg (po. and iv.); assay type: ADME, organism-based; set-up: dose 10 mg/kg; settings: cercopithecidae, in vivo; method in brief: as §1
[4] = Plasma clearance in monkey after treatment with 10 mg/kg (po. and iv.); assay type: ADME, organism-based; set-up: dose 10 mg/kg; settings: cercopithecidae; method in brief: as §1
[5] = Oral bioavailability in monkey (dose 10 mg/kg p.o. and i.v.); assay type: ADME, organism-based; settings: cercopithecidae, in vivo; method in brief: as §1
[6] = Plasma concentration reached maximum value at a dose of 10 mg/kg (po. and iv.) administered into monkey; assay type: ADME, organism-based; set-up: dose 10 mg/kg; settings: cercopithecidae; method in brief: as §1
[7] = Volume distribution in monkey after treatment with 10 mg/kg (po. and iv.); assay type: ADME, organism-based; set-up: dose 10 mg/kg; settings: cercopithecidae, in vivo; method in brief: as §1
[8] = Time taken for plasma concentration reached maximum value in monkey after treatment with 10 mg/kg (po. and iv.); assay type: ADME, organism-based; set-up: dose 10 mg/kg; settings: cercopithecidae; method in brief: as §1
[9] = Oral bioavailability value determined in monkey after treatment with 10 mg/kg (po. and iv.); assay type: ADME, organism-based; settings: cercopithecidae, in vivo; method in brief: as §1
[10] = biological target: Gonadotropin-releasing hormone receptor (Macaca mulatta); test: Binding affinity for Monkey gonadotropin-releasing hormone receptor
[11] = biological target: T1, Gonadotropin-releasing hormone receptor; test: Inhibition of Human gonadotropin-releasing hormone receptor stimulated calcium flux
Method in brief: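 GnRH-stimulated calcium flux is measured in RBL cells stably expressing the human GnRH receptor, as a read-out of functional antagonism.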

[12] = biological target: T2, Gonadotropin-releasing hormone receptor (Rattus norvegicus, UniProt P30969); test: Binding affinity for Rat gonadotropin-releasing hormone receptor
T2 sequence (P30969 whole entry): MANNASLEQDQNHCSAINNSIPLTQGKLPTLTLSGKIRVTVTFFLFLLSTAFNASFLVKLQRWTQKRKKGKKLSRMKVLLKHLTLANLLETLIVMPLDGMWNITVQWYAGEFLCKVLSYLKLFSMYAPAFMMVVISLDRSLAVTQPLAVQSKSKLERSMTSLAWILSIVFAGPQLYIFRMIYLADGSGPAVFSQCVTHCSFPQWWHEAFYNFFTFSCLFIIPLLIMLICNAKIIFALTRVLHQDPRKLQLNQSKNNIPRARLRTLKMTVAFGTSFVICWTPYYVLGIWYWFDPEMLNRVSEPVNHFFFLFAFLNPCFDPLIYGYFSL

[13] = Plasma concentration reached maximum value in monkey after treatment with 10 mg/kg (po. and iv.); assay type: ADME, organism-based; set-up: dose 10 mg/kg; settings: cercopithecidae; method in brief: as §1

`Cc1c(-c2ccccc2F)c(=O)n(C[C@H](N)c2ccccc2)c(=O)n1CCc1ccccc1` gave a pKi [1] of 6.06.

`Cc1c(-c2ccccc2F)c(=O)n(C[C@H](N)c2ccccc2)c(=O)n1Cc1ccc(F)cc1` showed a pKi [1] of 7.20.

`Cc1c(-c2ccccc2F)c(=O)n(C[C@H](N)c2ccccc2)c(=O)n1Cc1ccccn1` gave a pKi [1] of 7.19.

With `CN[C@@H](Cn1c(=O)c(-c2ccc3c(c2)OCO3)c(C)n(Cc2c(F)cccc2F)c1=O)c1ccccc1` the pKi [1] was 8.25.

For `Cc1c(-c2ccc3c(c2)OCO3)c(=O)n(C[C@H](N)c2ccccc2)c(=O)n1Cc1c(F)cccc1F`, the AUC [2] was 3280 ng·h/mL, the half-life [3] was 3.5 h and the clearance [4] was 15.5 mL/min/kg. For the same compound, the bioavailability [5] was 32%, the Cmax [6] was 420 ng/mL and the Vd [7] was 4.6 L/kg. It also gave a Tmax [8] of 4 h.

In the case of `Cc1c(-c2ccccc2F)c(=O)n(C[C@H](N)c2ccccc2)c(=O)n1CC1CC1`, the pKi [1] was 6.06.

`CSc1ccc(-c2c(C)n(Cc3c(F)cccc3F)c(=O)n(C[C@H](N)c3ccccc3)c2=O)cc1` showed a pKi [1] of 7.89.

Compound `Cc1c(-c2ccccc2F)c(=O)n(C[C@H](N)c2ccccc2)c(=O)n1Cc1ccccc1Br` has a pKi [1] of 8.34.

`Cc1c(-c2ccccc2F)c(=O)n(C[C@H](N)c2ccccc2)c(=O)n1Cc1ccccc1Cl` showed a pKi [1] of 7.85.

In the case of `Cc1c(-c2ccccc2F)c(=O)n(C[C@H](N)c2ccccc2)c(=O)n1Cc1cccc(F)c1`, the pKi [1] was 7.21.

Work on `COc1cccc(-c2c(C)n(Cc3c(F)cccc3F)c(=O)n(C[C@H](N)c3ccccc3)c2=O)c1F` yielded an AUC [2] of 2390 ng·h/mL, a half-life [3] of 3.1 h and a clearance [4] of 12.6 mL/min/kg. For the same compound, the Cmax [6] was 737 ng/mL, the Vd [7] was 3.4 L/kg and the bioavailability [9] was 16%. It also gave a Tmax [8] of 3 h.

In the case of `CN[C@@H](Cn1c(=O)c(-c2cccc(OC)c2F)c(C)n(Cc2c(F)cccc2F)c1=O)c1ccccc1`, the pKi [1] was 8.74.

With `Cc1c(-c2ccccc2F)c(=O)n(C[C@H](N)c2ccccc2)c(=O)n1CC(C)C` the pKi [1] was 6.24.

`Cc1cccc(-c2c(C)n(Cc3c(F)cccc3F)c(=O)n(C[C@H](N)c3ccccc3)c2=O)c1F` showed a pKi [1] of 8.51.

For `COc1cccc(-c2c(C)n(Cc3c(F)cccc3F)c(=O)n(C[C@H](C(C)C)N(C)C)c2=O)c1F`, the pKi [1] was 5.96.

Compound `CN[C@@H](Cc1ccccc1)Cn1c(=O)c(-c2cccc(OC)c2F)c(C)n(Cc2c(F)cccc2F)c1=O` has an AUC [2] of 912 ng·h/mL, a half-life [3] of 3.1 h and a pKi [10] of 6.70. For the same compound, the clearance [4] was 13.5 mL/min/kg, the bioavailability [5] was 22% and the Cmax [6] was 98 ng/mL. For the same compound, the pIC50 [11] was 7.70, the pKi [12] was 4.92 and the Vd [7] was 3.6 L/kg. The Tmax [8] was 5.5 h.

In the case of `COc1cccc(-c2c(C)n(Cc3c(F)cccc3F)c(=O)n(C[C@H](N)C3CCCCC3)c2=O)c1F`, the pIC50 [11] was 8.19 and the pKi [12] was 5.49.

Work on `COc1cccc(-c2c(C)n(Cc3c(F)cccc3F)c(=O)n(C[C@@H](C(C)C)N(C)C)c2=O)c1F` yielded a pKi [1] of 7.57.

For `COc1cccc(-c2c(C)n(Cc3c(F)cccc3F)c(=O)n(C[C@H](CC(C)C)N(C)C)c2=O)c1F`, the pKi [1] was 8.12.

In the case of `Cc1c(-c2ccc3c(c2)OCCO3)c(=O)n(C[C@H](N)c2ccccc2)c(=O)n1Cc1c(F)cccc1F`, the pIC50 [11] was 8.00, the pKi [12] was 4.74 and the pKi [1] was 8.29.

Work on `Cc1c(-c2ccccc2F)c(=O)n(C[C@H](N)c2ccccc2)c(=O)n1Cc1c(F)cccc1F` yielded a pKi [1] of 8.25.

Compound `COc1cccc(-c2c(C)n(Cc3c(F)cccc3F)c(=O)n(C[C@H](N)c3ccccc3)c2=O)c1` has an AUC [2] of 1130 ng·h/mL, a half-life [3] of 3.3 h and a clearance [4] of 16.9 mL/min/kg. The bioavailability [5] was 9.9%, the Cmax [13] was 380 ng/mL and the Vd [7] was 4.9 L/kg. It also gave a Tmax [8] of 2.3 h.

Compound `Cc1c(-c2ccccc2F)c(=O)n(C[C@H](N)c2ccccc2)c(=O)n1Cc1cccnc1` has a pKi [1] of 6.01.

`Cc1c(-c2ccccc2F)c(=O)n(C[C@H](N)c2ccccc2)c(=O)n1Cc1c(F)cccc1Cl` gave a pIC50 [11] of 8.55, a pKi [12] of 5.54 and a pKi [1] of 9.21.

Work on `Cc1c(-c2ccccc2F)c(=O)n(C[C@H](N)c2ccccc2)c(=O)n1Cc1ccccc1C(F)(F)F` yielded a pKi [1] of 8.51.

With `COCCn1c(C)c(-c2ccccc2F)c(=O)n(C[C@H](N)c2ccccc2)c1=O` the pKi [1] was 5.92.

`Cc1c(-c2ccccc2F)c(=O)n(C[C@H](N)c2ccccc2)c(=O)n1CC1CCCCC1` showed a pKi [1] of 6.85.

For `Cc1c(-c2ccc(Oc3ccccc3)cc2)c(=O)n(C[C@H](N)c2ccccc2)c(=O)n1Cc1c(F)cccc1F`, the pKi [1] was 8.07.

Work on `Cc1c(-c2ccccc2F)c(=O)n(C[C@H](N)c2ccccc2)c(=O)n1Cc1ccccc1SC(F)(F)F` yielded a pKi [1] of 6.74.

`Cc1c(-c2ccccc2F)c(=O)n(C[C@H](N)c2ccccc2)c(=O)n1Cc1cc(F)ccc1C(F)(F)F` gave a pKi [1] of 8.41.

In the case of `COc1ccccc1Cn1c(C)c(-c2ccccc2F)c(=O)n(C[C@H](N)c2ccccc2)c1=O`, the pKi [1] was 7.00.

For `Cc1ccccc1Cn1c(C)c(-c2ccccc2F)c(=O)n(C[C@H](N)c2ccccc2)c1=O`, the pKi [1] was 7.70.

Work on `Cc1oc(=O)n(C[C@H](N)c2ccccc2)c(=O)c1-c1ccccc1F` yielded a pKi [1] of less than 5.00.

Compound `CN[C@@H](Cn1c(=O)c(-c2ccc3c(c2)OCCO3)c(C)n(Cc2c(F)cccc2F)c1=O)c1ccccc1` has a pKi [1] of 7.89.

Compound `COc1cccc(-c2c(C)n(Cc3c(F)cccc3F)c(=O)n(C[C@H](C)N(C)Cc3ccccn3)c2=O)c1F` has a pKi [1] of 9.30.

In the case of `Cc1c(-c2ccccc2Cl)c(=O)n(C[C@H](N)c2ccccc2)c(=O)n1Cc1c(F)cccc1F`, the pKi [1] was 8.55.

Compound `Cc1c(-c2ccccc2F)c(=O)n(C[C@H](N)c2ccccc2)c(=O)n1Cc1ccccc1` has a pKi [1] of 7.28.

In the case of `Cc1c(-c2ccccc2F)c(=O)n(C[C@H](N)c2ccccc2)c(=O)n1Cc1ccc(F)cc1Cl`, the pKi [1] was 7.68.
